Series [1] in a line: melting temperature; fluorescence melt of hairpins on a sequencing array, two-state fit, raised by 9.35 °C to match UV melts. The note with it: sodium 0.088 M. An outline of the steps:
(§1)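 Bootstrapped two-state fits yielded melting temperature and folding enthalpy for library hairpins. Cy3 fluorescence, with annealed Cy3 and quencher oligos, was imaged on a sequenced MiSeq flow cell in 50 mM Na-HEPES pH 8.0, 25 mM NaCl in 2.5 °C steps up to 60 °C, and normalised to pre-quench Cy3 and to control constructs. Four replicates were combined by inverse variance, and fitted temperatures were raised by 9.35 °C to match UV melts.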

Series [2] is described as follows: folding enthalpy; higher = less favourable; fluorescence melt of hairpins on a sequencing array, two-state fit. The note with it: sodium 0.088 M. Summed up:
as §1

On to GCGTGGCGAAAGCCCTGC ((..(((....)))..)), for which the Tm in series [1] was 47.2 °C. In addition, in series [2], the folding enthalpy is -18.3 kcal/mol.

As for GGTTTTGGAAACAGAACC ((((.((....)).)))), the Tm in series [1] stood at 42.1 °C. Further, the folding enthalpy in series [2] is -36.7 kcal/mol.

With GCTAGGGGAAACCCTAAC (.(((((....))))).), the Tm in series [1] came out at 32.1 °C. For the same sequence, the folding enthalpy in series [2] is -13.4 kcal/mol.

With GCCGTGGGAAACCACGAC (.(((((....))))).), in series [1], the Tm came out at 52 °C. The folding enthalpy in series [2] was -14.8 kcal/mol.

Regarding GATCCTCAGCAGGATC ((((((....)))))), the Tm in series [1] was determined as 48.8 °C. Also, the folding enthalpy in series [2] is -33.2 kcal/mol.

Turning to GTGTTGAAAAACAC (((((....))))), the Tm in series [1] is 49.9 °C. In addition, the folding enthalpy in series [2] is -26.3 kcal/mol.

For the sequence GCCAGCACGAAAGTGGGC (((..(((....)))))), in series [1], the Tm stood at 50.9 °C. Besides, in series [2], the folding enthalpy is -26.9 kcal/mol.

With GATCCAGTCATGGATC ((((((....)))))), the Tm in series [1] was determined as 58.3 °C. Also, the folding enthalpy in series [2] was -39.8 kcal/mol.

Take GCGATAACTCGC ((((....)))): the Tm in series [1] was 45.9 °C. The folding enthalpy in series [2] is -21.1 kcal/mol.

GTGCCTCGAAAGAGTCAC (((.(((....))).))): the Tm in series [1] is 50.4 °C. For the same sequence, the folding enthalpy in series [2] is -29.5 kcal/mol.

In the case of GTGTGCGAAAGCAGTCAC ((((((....)))..))), the Tm in series [1] was found to be 38.5 °C. For the same sequence, in series [2], the folding enthalpy was -16.5 kcal/mol.

Take GGGAGACGAAAGTCACCC (((.(((....))).))): the Tm in series [1] turned out to be 58.2 °C. In addition, in series [2], the folding enthalpy is -31.5 kcal/mol.

Consider GTCGGCGAAAGCCTGGAC ((((((....)))..))), for which the Tm in series [1] worked out at 45 °C. Moreover, the folding enthalpy in series [2] is -15.2 kcal/mol.

Turning to CGAAGCGGAAACGCATCG (((.(((....))).))), in series [1], the Tm was 51.5 °C. In addition, in series [2], the folding enthalpy is -27.5 kcal/mol.

GTTCACCGAAAGGTAAAC (((.(((....))).))): in series [1], the Tm turned out to be 40.5 °C. Besides, the folding enthalpy in series [2] was -20.4 kcal/mol.

For the sequence GTTTCCCGAAAGGGGAAC (((.(((....))).))), in series [1], the Tm came out at 56.1 °C. Besides, the folding enthalpy in series [2] was -36.2 kcal/mol.

Consider GACCAAGGAAACCTGGTC (((((.(....).))))), for which, in series [1], the Tm is 47.2 °C. The folding enthalpy in series [2] was -33.4 kcal/mol.

Consider GCACAGCGAAAGCTGAGC ((.((((....)))).)), for which, in series [1], the Tm came out at 63.4 °C. Also, the folding enthalpy in series [2] was -17.2 kcal/mol.

GGTTGAGGAAACTCAGTC (..((((....))))..): in series [1], the Tm stood at 30.9 °C. Further, the folding enthalpy in series [2] is -14.5 kcal/mol.

In the case of GCCCCGCGAAAGCGACGC ((..(((....)))..)), the Tm in series [1] is 31.3 °C. In addition, the folding enthalpy in series [2] is -10.6 kcal/mol.

Turning to GGCGTGGGAAACTACGCC (((((.(....).))))), the Tm in series [1] turned out to be 61.2 °C. Besides, the folding enthalpy in series [2] is -48 kcal/mol.

Regarding GTTCGGACGAAAGTCAAC (((..(((....)))))), the Tm in series [1] was found to be 29.1 °C. Besides, the folding enthalpy in series [2] was -9.64 kcal/mol.

For the sequence GCCGCGCGAAAGCGGTGC ((..(((....)))..)), the Tm in series [1] was determined as 58 °C. Also, in series [2], the folding enthalpy was -16.2 kcal/mol.

Turning to GCATGTGGAAACATATGC ((((.((....)).)))), the Tm in series [1] stood at 49.5 °C. Further, the folding enthalpy in series [2] was -30.9 kcal/mol.

Consider GATCTTCAATAAGATC ((((((....)))))), for which the Tm in series [1] is 39.8 °C. Also, the folding enthalpy in series [2] is -30.6 kcal/mol.

For GATCTCTCAGGAGATC ((((((....)))))), the Tm in series [1] turned out to be 54.2 °C. Further, in series [2], the folding enthalpy was -48 kcal/mol.

As for GCTGATGAAAATCAGC ((((((....)))))), the Tm in series [1] is 60.6 °C. In addition, the folding enthalpy in series [2] is -35.8 kcal/mol.

On to GATCAAGTCCTTGATC ((((((....)))))), for which the Tm in series [1] was 49.7 °C. Besides, the folding enthalpy in series [2] was -38.2 kcal/mol.

In the case of CTCGAGAAATCGAG (((((....))))), in series [1], the Tm is 47.9 °C. Besides, the folding enthalpy in series [2] was -21.2 kcal/mol.

On to GTTTTTGGAAACAAAAGC (.(((((....))))).), for which the Tm in series [1] is 35.6 °C. Also, in series [2], the folding enthalpy was -29.6 kcal/mol.

As to GCGATCGAAAGATACCGC ((((((....)))..))), the Tm in series [1] amounted to 37.2 °C. The folding enthalpy in series [2] was -23.8 kcal/mol.

Consider GTCCCCGGAAACGGAGAC (((.(((....))).))), for which, in series [1], the Tm stood at 47.7 °C. The folding enthalpy in series [2] is -28 kcal/mol.

Regarding GATCCGAGTTCGGATC ((((((....)))))), the Tm in series [1] worked out at 58.5 °C. The folding enthalpy in series [2] is -47.4 kcal/mol.

Consider GGATATCCGAAAGGATCC (((..(((....)))))), for which the Tm in series [1] is 32.3 °C. In addition, the folding enthalpy in series [2] was -11.4 kcal/mol.

On to GATCCCTGCGGGGATC ((((((....)))))), for which the Tm in series [1] came to 62 °C. In addition, the folding enthalpy in series [2] is -45.6 kcal/mol.

Take GATCGCAAAAGCGATC ((((((....)))))): the Tm in series [1] is 61.9 °C. Also, the folding enthalpy in series [2] was -29.1 kcal/mol.

Consider GATCCAGCAATGGATC ((((((....)))))), for which the Tm in series [1] amounted to 56.8 °C. For the same sequence, the folding enthalpy in series [2] is -41.6 kcal/mol.
